According to ChEMBL document CHEMBL4321831, “Vaccine Adjuvants Derivatized from Momordica Saponins I and II” (J Med Chem, 2019):
The source made the active and inactive calls. The calls are words filed in the database; no cut-off is given here.

Columns and labels:
Mus musculus [1] = test: Immuno-adjuvant activity in recombinant Porphyromonas gingivalis HagB-immunized BALB/c mouse assessed as potentiation of antibody response to rHagB by measuring increase in serum anti-rHagB IgG1 activity at 100 ug, sc administered immediately and on day 14, 28 and measured at week 2 to 4 by ELISA; type: functional, organism-based
Mus musculus [2] = test: Immuno-adjuvant activity in OVA-immunized BALB/c mouse assessed as potentiation of antibody response to OVA by measuring serum anti-OVA IgG1 level at 100 ug, sc administered immediately and on day 14, 28 and measured at week 6 by ELISA (reference value: 113 +/- 37 ug/ml); type: functional
Procedure, shortened: (§1)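 Female BALB/c mice (8–10 weeks, six per group) got sc OVA (20 μg) plus adjuvant (100 μg) on days 0, 14 and 28. Tail-vein serum was taken before each dose and 2 weeks after the last. ELISA plates were coated with OVA (0.1 μg/mL) in borate-buffered saline, pH 8.2. Serial 2-fold serum dilutions were run in duplicate, detected with HRP anti-mouse IgG/IgG1/IgG2a and o-phenylenediamine, and read at 490 nm.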

Mus musculus [3] = test: Immuno-adjuvant activity in OVA-immunized BALB/c mouse assessed as potentiation of antibody response to OVA by measuring serum anti-OVA IgG2a level at 100 ug, sc administered immediately and on day 14, 28 and measured at week 6 by ELISA (reference value: 0.1 ug/ml); type: functional; procedure, shortened: as §1
Mus musculus [4] = test: Immuno-adjuvant activity in OVA-immunized BALB/c mouse assessed as potentiation of antibody response to OVA by measuring increase in serum anti-OVA IgG activity at 100 ug, sc administered immediately and on day 14, 28 and measured at week 2 to 6 by ELISA; type: functional, organism-based; procedure, shortened: as §1
Mus musculus [5] = test: Immuno-adjuvant activity in OVA-immunized BALB/c mouse assessed as potentiation of antibody response to OVA by measuring ratio of serum anti-OVA IgG2a to serum anti-OVA IG1 level at 100 ug, sc administered immediately and on day 14, 28 and measured at week 6 by ELISA; type: functional
[6] = Toxicity in OVA-immunized BALB/c mouse assessed as changes in body weight at 100 ug, sc administered immediately and on day 14, 28 and measured at week 6; type: organism-based; settings: in vivo
Procedure, shortened: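 Female BALB/c mice (8–10 weeks, six per group) received sc OVA (20 μg) with adjuvant (100 μg) on days 0, 14 and 28. Body weight was recorded before each immunization and 2 weeks after the final one.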

Mus musculus [7] = test: Immuno-adjuvant activity in OVA-immunized BALB/c mouse assessed as potentiation of antibody response to OVA by measuring increase in serum anti-OVA IgG1 activity at 100 ug, sc administered immediately and on day 14, 28 and measured at week 2 to 4 by ELISA; type: functional, organism-based; procedure, shortened: as §1
Mus musculus [8] = test: Immuno-adjuvant activity in OVA-immunized BALB/c mouse assessed as potentiation of antibody response to OVA by measuring serum anti-OVA IgG2a activity at 100 ug, sc administered immediately and on day 14, 28 and measured at week 2 by ELISA; type: functional, organism-based; procedure, shortened: as §1
Mus musculus [9] = test: Immuno-adjuvant activity in OVA-immunized BALB/c mouse assessed as potentiation of antibody response to OVA by measuring increase in serum anti-OVA IgG2a activity at 100 ug, sc administered immediately and on day 14, 28 and measured at week 4 to 6 by ELISA; type: functional, organism-based; procedure, shortened: as §1
Mus musculus [10] = test: Immuno-adjuvant activity in recombinant Porphyromonas gingivalis HagB-immunized BALB/c mouse assessed as potentiation of antibody response to rHagB by measuring serum anti-rHagB IgG1 activity at 100 ug, sc administered immediately and on day 14, 28 and measured at week 6 by ELISA; type: functional, organism-based
Mus musculus [11] = test: Immuno-adjuvant activity in recombinant Porphyromonas gingivalis HagB-immunized BALB/c mouse assessed as potentiation of antibody response to rHagB by measuring increase in serum anti-rHagB IgG activity at 100 ug, sc administered immediately and on day 14, 28 and measured at week 2 to 4 by ELISA; type: functional, organism-based
Mus musculus [12] = test: Immuno-adjuvant activity in recombinant Porphyromonas gingivalis HagB-immunized BALB/c mouse assessed as potentiation of antibody response to rHagB by measuring increase in serum anti-rHagB IgG activity at 100 ug, sc administered immediately and on day 14, 28 and measured at week 6 by ELISA; type: functional, organism-based
Mus musculus [13] = test: Immuno-adjuvant activity in OVA-immunized BALB/c mouse assessed as potentiation of antibody response to OVA by measuring increase in serum anti-OVA IgG activity at 100 ug, sc administered immediately and on day 14, 28 and measured at week 2 to 4 by ELISA; type: functional, organism-based; procedure, shortened: as §1
Mus musculus [14] = test: Immuno-adjuvant activity in OVA-immunized BALB/c mouse assessed as potentiation of antibody response to OVA by measuring serum anti-OVA IgG activity at 100 ug, sc administered immediately and on day 14, 28 and measured at week 6 by ELISA; type: functional, organism-based; procedure, shortened: as §1
[15] = Acute toxicity in BALB/c mouse assessed as mouse survival at 100 to 200 ug, sc measured after 5 days; type: organism-based; settings: in vivo
Procedure, shortened: (§2)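 Female BALB/c mice, 10 weeks old, 5 per group, given a single subcutaneous injection in the neck of adjuvant in 0.1 mL PBS at doses from 100 to 5000 μg, with untreated controls. Survival was counted 5 days after injection. Surviving mice were checked through day 7 for fur condition, behaviour, lethargy and lesion formation.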

Mus musculus [16] = test: Immuno-adjuvant activity in OVA-immunized BALB/c mouse assessed as potentiation of antibody response to OVA by measuring increase in serum anti-OVA IgG1 activity at 100 ug, sc administered immediately and on day 14, 28 and measured at week 6 by ELISA; type: functional, organism-based; procedure, shortened: as §1
Mus musculus [17] = test: Immuno-adjuvant activity in recombinant Porphyromonas gingivalis HagB-immunized BALB/c mouse assessed as potentiation of antibody response to rHagB by measuring increase in serum anti-rHagB IgG2a activity at 100 ug, sc administered immediately and on day 14, 28 and measured at week 2 to 6 by ELISA; type: functional, organism-based
[18] = Acute toxicity in BALB/c mouse assessed as mouse survival at 5000 ug, sc measured after 5 days; type: organism-based; settings: in vivo; procedure, shortened: as §2
[19] = Acute toxicity in BALB/c mouse assessed as lethargy at 100 to 2000 ug, sc measured at day 7 post injection; type: organism-based; settings: in vivo; procedure, shortened: as §2
[20] = Acute toxicity in BALB/c mouse assessed as lesion formation at 100 to 2000 ug, sc measured at day 7 post injection; type: organism-based; settings: in vivo; procedure, shortened: as §2
[21] = Acute toxicity in BALB/c mouse assessed as normal animal behaviour with healthy fur at 100 to 2000 ug, sc measured at day 5 post injection; type: organism-based; settings: in vivo; procedure, shortened: as §2
[22] = Acute toxicity in BALB/c mouse assessed as mouse survival at 100 to 2000 ug, sc measured after 5 days; type: organism-based; settings: in vivo; procedure, shortened: as §2
Mus musculus [23] = test: Immuno-adjuvant activity in recombinant Porphyromonas gingivalis HagB-immunized BALB/c mouse assessed as potentiation of antibody response to rHagB by measuring serum anti-rHagB IgG2a activity at 100 ug, sc administered immediately and on day 14, 28 and measured at week 6 by ELISA; type: functional, organism-based
Mus musculus [24] = test: Immuno-adjuvant activity in recombinant Porphyromonas gingivalis HagB-immunized BALB/c mouse assessed as potentiation of antibody response to rHagB by measuring increase in serum anti-rHagB IgG2a activity at 100 ug, sc administered immediately and on day 14, 28 and measured at week 2 to 4 by ELISA; type: functional, organism-based
Mus musculus [25] = test: Immuno-adjuvant activity in OVA-immunized BALB/c mouse assessed as potentiation of antibody response to OVA by measuring increase in serum anti-OVA IgG activity at 100 ug, sc administered immediately and on day 14, 28 and measured at week 4 to 6 by ELISA; type: functional, organism-based; procedure, shortened: as §1

Compound	Activity (Mus musculus [1])	Activity (Mus musculus [2]) [µg/mL]	Activity (Mus musculus [3]) [µg/mL]	Activity (Mus musculus [4])	Ratio (Mus musculus [5])	Activity [6]	Activity (Mus musculus [7])	Activity (Mus musculus [8])	Activity (Mus musculus [9])	Activity (Mus musculus [10])	Activity (Mus musculus [11])	Activity (Mus musculus [12])	Activity (Mus musculus [16])	other results
C[C@@H]1O[C@@H](O[C@H]2[C@H](O)[C@@H](C(=O)O)O[C@@H](O[C@H]3CC[C@]4(C)[C@H]5CC=C6[C@H]7CC(C)(C)CC[C@]7(C(=O)O[C@@H]7O[C@H](C)[C@H](O)[C@H](O)[C@H]7O[C@@H]7O[C@@H](C)[C@H](O[C@@H]8OC[C@@H](O)[C@H](O)[C@H]8O)[C@@H](O[C@@H]8O[C@H](CO)[C@@H](O)[C@H](O[C@@H]9OC[C@@H](O)[C@H](O)[C@H]9O)[C@H]8O)[C@H]7O)CC[C@@]6(C)[C@]5(C)CC[C@H]4[C@]3(C)C=O)[C@@H]2O[C@@H]2O[C@H](CO)[C@H](O)[C@H](O)[C@H]2O)[C@H](O)[C@H](O)[C@H]1O	Active	233	0.2	inactive	<0.001	Non-Toxic	Active	inactive	inactive	inactive	Active	inactive		
C[C@@H]1O[C@@H](O[C@H]2[C@H](O)[C@@H](C(=O)O)O[C@@H](O[C@H]3CC[C@]4(C)[C@H]5CC=C6[C@H]7CC(C)(C)CC[C@]7(C(=O)O[C@@H]7O[C@H](C)[C@H](O)[C@H](O)[C@H]7O[C@@H]7O[C@@H](C)[C@H](O[C@@H]8OC[C@@H](O)[C@H](O)[C@H]8O)[C@@H](O[C@@H]8O[C@H](CO)[C@@H](O)[C@H](O[C@@H]9OC[C@@H](O)[C@H](O)[C@H]9O)[C@H]8O)[C@H]7O)[C@H](O)C[C@@]6(C)[C@]5(C)CC[C@H]4[C@]3(C)C=O)[C@@H]2O[C@@H]2O[C@H](CO)[C@H](O)[C@H](O)[C@H]2O)[C@H](O)[C@H](O)[C@H]1O	Active	262	0.1		<0.001	Non-Toxic	Active	inactive	inactive	inactive	Active	inactive		Activity (Mus musculus [13]): Active; Activity (Mus musculus [14]): inactive
CC1(C)CC[C@]2(C(=O)O[C@@H]3O[C@H](CO)[C@@H](O)[C@H](O[C@@H]4O[C@H](CO)[C@@H](O)[C@H](O[C@@H]5O[C@H](CO)[C@@H](O)[C@H](O[C@@H]6O[C@H](CO)[C@@H](O)[C@H](O[C@@H]7O[C@H](CO)[C@@H](O)[C@H](O)[C@H]7O)[C@H]6O)[C@H]5O)[C@H]4O)[C@H]3O)[C@H](O)C[C@]3(C)C(=CC[C@@H]4[C@@]5(C)CC[C@H](O[C@@H]6O[C@H](CO)[C@@H](O)[C@H](O[C@@H]7O[C@H](CO)[C@@H](O)[C@H](O[C@@H]8O[C@H](CO)[C@@H](O)[C@H](O)[C@H]8O)[C@H]7O)[C@H]6O)[C@@](C)(C=O)[C@@H]5CC[C@]43C)[C@H]2C1														survival at 120 h [15]: 0%
CCCCCCCCCCCCNC(=O)[C@H]1O[C@@H](O[C@H]2CC[C@]3(C)[C@H]4CC=C5[C@H]6CC(C)(C)CC[C@]6(C(=O)O[C@@H]6O[C@H](C)[C@H](O)[C@H](O)[C@H]6O[C@@H]6O[C@@H](C)[C@H](O[C@@H]7OC[C@@H](O)[C@H](O)[C@H]7O)[C@@H](O[C@@H]7O[C@H](CO)[C@@H](O)[C@H](O[C@@H]8OC[C@@H](O)[C@H](O)[C@H]8O)[C@H]7O)[C@H]6O)CC[C@@]5(C)[C@]4(C)CC[C@H]3[C@]2(C)C=O)[C@H](O[C@@H]2O[C@H](CO)[C@H](O)[C@H](O)[C@H]2O)[C@@H](O[C@@H]2O[C@@H](C)[C@H](O)[C@@H](O)[C@H]2O)[C@@H]1O	Active	713	208	Active	0.312	Non-Toxic	Active	inactive	Active	inactive	Active	Active	Active	Activity (Mus musculus [17]): Active; survival at 120 h [18]: 0%; Activity [19]: Non-Toxic; Activity [20]: Non-Toxic; Activity [21]: Non-Toxic; survival at 120 h [22]: 100%
CCCCCCCCCCCCNC(=O)[C@H]1O[C@@H](O[C@H]2CC[C@]3(C)[C@H]4CC=C5[C@H]6CC(C)(C)CC[C@]6(C(=O)O[C@@H]6O[C@H](C)[C@H](O)[C@H](O)[C@H]6O[C@@H]6O[C@@H](C)[C@H](O[C@@H]7OC[C@@H](O)[C@H](O)[C@H]7O)[C@@H](O[C@@H]7O[C@H](CO)[C@@H](O)[C@H](O[C@@H]8OC[C@@H](O)[C@H](O)[C@H]8O)[C@H]7O)[C@H]6O)[C@H](O)C[C@@]5(C)[C@]4(C)CC[C@H]3[C@]2(C)C=O)[C@H](O[C@@H]2O[C@H](CO)[C@H](O)[C@H](O)[C@H]2O)[C@@H](O[C@@H]2O[C@@H](C)[C@H](O)[C@@H](O)[C@H]2O)[C@@H]1O	Active	869	1		<0.001	Non-Toxic	Active	inactive	inactive	inactive	Active	inactive	Active	Activity (Mus musculus [23]): inactive; Activity (Mus musculus [24]): Active; Activity (Mus musculus [25]): Active
